Laboratory results from ChEMBL document CHEMBL1122046, “Quaternary heterocyclylamino beta-lactams: a generic alternative to the classical acylamino side chain” (1982).
≈ marks a conversion by molar mass, not a printed value.

Tests used:
Assay type in all cases: functional
Morganella morganii = assay: Minimum inhibitory concentration against aerobic organism Morganella morganii strain 2833
Method in brief: (§1)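 Agar-dilution MIC in µg/mL against aerobic bacterial strains on tryptocase soy agar, with inoculum applied as spots. Most series used 10^5 cfu per spot, and a later series used 10^4 cfu per spot. In some tables, footnoted strains were instead tested on Mueller-Hinton or nutrient agar. β-Lactamase-producing strains are flagged.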

Serratia marcescens = assay: Minimum inhibitory concentration against aerobic organism Serratia marcescens strain 2852; method in brief: as §1
Pseudomonas aeruginosa = assay: Minimum inhibitory concentration against aerobic organism Pseudomonas aeruginosa strain 2835; method in brief: as §1
Klebsiella aerogenes = assay: Minimum inhibitory concentration against aerobic organism Enterobacter aerogenes strain 2906; method in brief: as §1
Proteus vulgaris = assay: Minimum inhibitory concentration against aerobic organism Proteus vulgaris strain 2829; method in brief: as §1
Shigella = assay: Minimum inhibitory concentration against aerobic organism Shigella species strain 2880; method in brief: as §1
Staphylococcus aureus = assay: Minimum inhibitory concentration against aerobic organism Staphylococcus aureus strain 2868; method in brief: as §1
Streptococcus pyogenes = assay: Minimum inhibitory concentration against aerobic organism Streptococcus pyogenes strain 3124; method in brief: as §1
Enterobacter cloacae = assay: Minimum inhibitory concentration against aerobic organism Enterobacter cloacae strain 2646; method in brief: as §1
Enterococcus faecalis = assay: Minimum inhibitory concentration against aerobic organism Streptococcus faecalis strain 2864; method in brief: as §1
Escherichia coli = assay: MIC against aerobic organism Escherichia coli strain 2891; method in brief: as §1
[1] = Minimum inhibitory concentration against aerobic organism Salmonella schottmuelleri strain 2837; method in brief: as §1
Klebsiella pneumoniae = assay: Minimum inhibitory concentration against aerobic organism Klebsiella pneumoniae strain 2882; method in brief: as §1
Proteus mirabilis = assay: Minimum inhibitory concentration against aerobic organism Proteus mirabilis strain 2830; method in brief: as §1
[2] = Morganella morganii, read-out: MIC
[3] = Serratia marcescens, read-out: MIC
[4] = Klebsiella aerogenes, read-out: MIC
[5] = Proteus vulgaris, read-out: MIC
[6] = Staphylococcus aureus, read-out: MIC
[7] = Streptococcus pyogenes, read-out: MIC
[8] = Enterobacter cloacae, read-out: MIC
[9] = Escherichia coli, read-out: MIC
[10] = Klebsiella pneumoniae, read-out: MIC
[11] = Proteus mirabilis, read-out: MIC

SMILES | MIC (Morganella morganii; [2]) | MIC (Serratia marcescens; [3]) | MIC (Pseudomonas aeruginosa) | MIC (Klebsiella aerogenes; [4]) | MIC (Proteus vulgaris; [5]) | MIC (Shigella; Shigella, read-out: MIC) | MIC (Staphylococcus aureus; [6]) | MIC (Streptococcus pyogenes; [7]) | MIC (Enterobacter cloacae; [8]) | MIC (Enterococcus faecalis) | MIC (Escherichia coli; [9]) | MIC ([1]; Salmonella, read-out: MIC) | MIC (Klebsiella pneumoniae; [10]) | MIC (Proteus mirabilis; [11]) | further results
Cn1nnnc1SCC1=C(C(=O)[O-])N2C(=O)[C@@H](Nc3cc[n+](CCc4ccccc4)cc3)[C@H]2SC1 | > 128 µg/mL | > 128 µg/mL | > 128 µg/mL | 64 µg/mL (≈ 126 µM) | > 128 µg/mL | < 0.5 µg/mL | 4 µg/mL (≈ 7.85 µM) | < 0.5 µg/mL | 8 µg/mL (≈ 15.7 µM) | > 128 µg/mL | 4 µg/mL (≈ 7.85 µM) | 1 µg/mL (≈ 1.96 µM) | 1 µg/mL (≈ 1.96 µM) | > 128 µg/mL | 
Cn1nnnc1SCC1=C(C(=O)[O-])N2C(=O)[C@@H](Nc3cc[n+](C)cc3)[C@H]2SC1 (stereo in doubt; 15a) |  |  |  |  |  |  |  |  |  |  |  |  |  |  | MIC (Morganella morganii): 4 µg/mL (≈ 9.54 µM); MIC (Serratia marcescens): 1 µg/mL (≈ 2.38 µM); MIC (Klebsiella aerogenes): 0.5 µg/mL (≈ 1.19 µM); MIC (Proteus vulgaris): 0.25 µg/mL (≈ 0.596 µM); MIC (Shigella): 1 µg/mL (≈ 2.38 µM); MIC (Staphylococcus aureus): 64 µg/mL (≈ 153 µM); MIC (Streptococcus pyogenes): 2 µg/mL (≈ 4.77 µM); MIC (Enterobacter cloacae): 1 µg/mL (≈ 2.38 µM); MIC (Escherichia coli): 0.5 µg/mL (≈ 1.19 µM); MIC [1]: 8 µg/mL (≈ 19.1 µM); MIC (Klebsiella pneumoniae): 8 µg/mL (≈ 19.1 µM); MIC (Proteus mirabilis): 8 µg/mL (≈ 19.1 µM)
Cn1nnnc1SCC1=C(C(=O)[O-])N2C(=O)[C@@H](Nc3cc[n+](COCc4ccccc4)cc3)[C@H]2SC1 | > 128 µg/mL | > 128 µg/mL | > 128 µg/mL | 128 µg/mL (≈ 244 µM) | 128 µg/mL (≈ 244 µM) | 1 µg/mL (≈ 1.9 µM) | 16 µg/mL (≈ 30.4 µM) |  | 16 µg/mL (≈ 30.4 µM) | > 128 µg/mL | 1 µg/mL (≈ 1.9 µM) | 1 µg/mL (≈ 1.9 µM) | 2 µg/mL (≈ 3.81 µM) | > 128 µg/mL | 
CC(=O)OCC1=C(C(=O)[O-])N2C(=O)[C@@H](Nc3cc[n+](Cc4ccccc4)cc3)[C@H]2SC1 | > 128 µg/mL | > 128 µg/mL | > 128 µg/mL | 16 µg/mL (≈ 36.4 µM) | 0.125 µg/mL (≈ 0.284 µM) | < 0.06 µg/mL | 4 µg/mL (≈ 9.1 µM) |  | 4 µg/mL (≈ 9.1 µM) | 128 µg/mL (≈ 291 µM) | 0.5 µg/mL (≈ 1.14 µM) | < 0.06 µg/mL | < 0.06 µg/mL | > 128 µg/mL | 
CC1(C)SC2C(Nc3cc[n+](COCC(Cl)(Cl)Cl)cc3)C(=O)N2[C@H]1C(=O)[O-] (some centres undefined) |  |  |  |  |  | < 0.06 µg/mL | > 128 µg/mL |  | 0.5 µg/mL (≈ 1.1 µM) | 128 µg/mL (≈ 281 µM) | 0.5 µg/mL (≈ 1.1 µM) | < 0.06 µg/mL | 0.5 µg/mL (≈ 1.1 µM) |  | 
C[n+]1ccccc1NC(C(=O)NC1C(=O)N2C1SC(C)(C)[C@@H]2C(=O)[O-])c1ccccc1 (some centres undefined) |  |  |  |  |  | 25 µg/mL (≈ 56.8 µM) | 3.12 µg/mL (≈ 7.08 µM) | < 0.39 µg/mL | > 100 µg/mL | 12.5 µg/mL (≈ 28.4 µM) | > 100 µg/mL | 12.5 µg/mL (≈ 28.4 µM) | > 100 µg/mL |  | 

More lines, main results first:

MIC (Morganella morganii; [2]) | MIC (Serratia marcescens; [3]) | MIC (Pseudomonas aeruginosa) | MIC (Klebsiella aerogenes; [4]) | MIC (Proteus vulgaris; [5]) | MIC (Shigella; Shigella, read-out: MIC) | MIC (Staphylococcus aureus; [6]) | MIC (Streptococcus pyogenes; [7]) | MIC (Enterobacter cloacae; [8]) | MIC (Enterococcus faecalis) | MIC (Escherichia coli; [9]) | MIC ([1]; Salmonella, read-out: MIC) | MIC (Klebsiella pneumoniae; [10]) | MIC (Proteus mirabilis; [11]) | SMILES | further results
 |  |  |  |  | 25 µg/mL (≈ 56.8 µM) | 3.12 µg/mL (≈ 7.08 µM) | < 0.39 µg/mL | > 100 µg/mL | 12.5 µg/mL (≈ 28.4 µM) | > 100 µg/mL | 6.25 µg/mL (≈ 14.2 µM) | > 100 µg/mL |  | C[n+]1ccc(NC(C(=O)NC2C(=O)N3C2SC(C)(C)[C@@H]3C(=O)[O-])c2ccccc2)cc1 (some centres undefined) | 
> 128 µg/mL | > 128 µg/mL | > 128 µg/mL | 32 µg/mL (≈ 62.6 µM) | 32 µg/mL (≈ 62.6 µM) | < 0.06 µg/mL | 8 µg/mL (≈ 15.7 µM) |  | 0.125 µg/mL (≈ 0.245 µM) | 128 µg/mL (≈ 251 µM) | < 0.06 µg/mL | < 0.06 µg/mL | < 0.06 µg/mL | > 128 µg/mL | CC(=O)OCC1=C(C(=O)[O-])N2C(=O)[C@@H](Nc3cc[n+](COCC(Cl)(Cl)Cl)cc3)[C@H]2SC1 | 
> 128 µg/mL | > 128 µg/mL | 128 µg/mL (≈ 348 µM) | 64 µg/mL (≈ 174 µM) | 0.125 µg/mL (≈ 0.34 µM) | < 0.06 µg/mL | 16 µg/mL (≈ 43.5 µM) |  | 8 µg/mL (≈ 21.8 µM) | 128 µg/mL (≈ 348 µM) | 1 µg/mL (≈ 2.72 µM) | < 0.06 µg/mL | < 0.06 µg/mL | > 128 µg/mL | O=C([O-])C1=CCS[C@@H]2[C@H](Nc3cc[n+](Cc4ccccc4)cc3)C(=O)N12 | 
 |  |  |  |  | 0.25 µg/mL (≈ 0.652 µM) | 64 µg/mL (≈ 167 µM) | 0.25 µg/mL (≈ 0.652 µM) | 4 µg/mL (≈ 10.4 µM) | 128 µg/mL (≈ 334 µM) | 4 µg/mL (≈ 10.4 µM) | 0.125 µg/mL (≈ 0.326 µM) | 16 µg/mL (≈ 41.7 µM) |  | CC1(C)SC2C(Nc3cc[n+](Cc4ccccc4)cc3)C(=O)N2[C@H]1C(=O)[O-] (some centres undefined) | 
